SUMO1-SIM PPI: SUMO1-SIM interaction modulation | P63165 | SUMO1 binding to a labelled peptide, TR-FRET, 1 h | inhibition, % at 20 µM | 0.33% of 360,000 active | AID 602429; in the data active = inhibition above about 37%
DNMT1 inh: blocks human DNA methyltransferase DNMT1; P26358; inhibition (reported as % activation of signal), % at 10 µM; DNMT1 molecular beacon, Hinp1I cleavage, fluorescence; 0.83% of 360,000 active; in the data active = inhibition above about 50%
STEP inh: STEP (human) phosphatase inhibition. P54829. recombinant STEP, OMFP fluorogenic substrate, fluorescence. inhibition, % at 20 µM. 0.25% of 360,000 active. AID 588621;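 active = inhibition at 20 µM, scaled per plate between control wells, above about 37%, limit read from the data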;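 also: 0% = DMSO with enzyme and substrate and 100% = substrate only without enzyme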
Target sequence (P54829 whole entry, looked up): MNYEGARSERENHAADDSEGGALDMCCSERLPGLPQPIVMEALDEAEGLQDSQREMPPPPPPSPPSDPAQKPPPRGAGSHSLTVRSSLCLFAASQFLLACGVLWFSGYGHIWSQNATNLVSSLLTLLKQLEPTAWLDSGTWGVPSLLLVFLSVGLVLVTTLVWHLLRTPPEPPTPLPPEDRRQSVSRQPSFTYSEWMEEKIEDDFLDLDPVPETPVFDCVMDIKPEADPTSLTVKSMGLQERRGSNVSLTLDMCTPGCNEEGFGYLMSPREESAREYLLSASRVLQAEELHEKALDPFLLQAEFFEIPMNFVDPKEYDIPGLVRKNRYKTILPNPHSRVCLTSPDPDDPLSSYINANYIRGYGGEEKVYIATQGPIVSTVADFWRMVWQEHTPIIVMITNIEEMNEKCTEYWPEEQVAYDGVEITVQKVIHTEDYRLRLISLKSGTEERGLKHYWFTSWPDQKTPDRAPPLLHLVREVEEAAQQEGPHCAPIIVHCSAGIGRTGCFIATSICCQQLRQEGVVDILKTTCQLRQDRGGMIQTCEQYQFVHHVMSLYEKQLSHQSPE
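Material: STEP (striatal-enriched tyrosine phosphatase) enzyme, cell-free | Medium: 50 mM Bis-Tris pH 6.0 with 2.5 mM DTT and 0.005% Tween 20 | Read-out: Percent inhibition scaled to no-enzyme and uninhibited-enzyme controls, plate-pattern corrected | Signal: Fluorescence read at 480 nm ex / 540 nm em | Times: 20 min reaction, room temperature, in the dark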
Scp-1 inhibitor: inhibitors of human Scp-1 phosphatase; Recombinant Scp1, phosphopeptide, malachite green phosphate absorbance; Q9GZU7; 0.88% of 340,000 active; inhibition, % at 20 µM;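 active = inhibition above about 50% at 20 µM, limit read from the data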;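 also: plate controls were DMSO wells with enzyme for no effect and wells lacking enzyme for full effect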
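System: SCP-1 catalytic domain; Reagent: Phospho 17-mer peptide substrate; Doses: one concentration, 20 µM, with 1.0% DMSO; Incubation: 45 min room-temperature reaction, 5 min colour, 30 min stabiliser; Signal: Phosphate-binding colour reagent, absorbance read at 630 nm.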
LMPTP inh: LMPTP (human) inhibition | recombinant LMPTP-A, OMFP fluorogenic substrate, fluorescence intensity | 0.22% of 360,000 active | P24666 | AID 651560 | inhibition, % at 20 µM;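 active = compounds that cut the enzyme signal by at least half of the control window in the single-dose screen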;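 also: plate controls were DMSO wells with enzyme plus substrate for no effect and substrate without enzyme for full effect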
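Test system – LMPTP-A enzyme · Amount – LMPTP-A at 0.625 nM final in the reaction · Buffer or medium – Bis-Tris pH 6.0, DTT, detergent · Reagent – OMFP 400 µM · Doses – single 20 µM dose · Schedule – reaction 50 min, room temperature, dark · Detection – fluorescence intensity of OMFP turnover product · Evaluation – percent inhibition versus substrate-only and uninhibited controls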
NadD block: inhibitors of Staphylococcus aureus NadD. purified NadD enzyme, colorimetric absorbance read-out. inhibition, % at 20 µM. 0.78% of 360,000 active. AID 602399; in the data active = inhibition above about 26%
* marks the source's active call; other numbers are inactive results; / = no result shown. Only some compounds are listed: those with a hit (about 2.4% of all), similar ones and a draw of the others.

SMILES	SUMO1-SIM PPI	DNMT1 inh	STEP inh	Scp-1 inhibitor	LMPTP inh	NadD block
CCn1c(CSc2ncccn2)nnc1SCC(=O)N1CCc2ccccc21	1	-1	1	-4	-1	0
NC(=O)CC(NC(=O)Cc1cccc2ccccc12)c1ccc(N2CCC(Cc3ccccc3)CC2)c([N+](=O)[O-])c1 (centres undefined)	0	17	0	2	1	19
O=C1C(Cc2ccccc2)Nc2ncnc(N3CCCCC3)c2N1Cc1ccc(Cl)cc1 (centres undefined)	-3	3	-2	5	-1	36*
Cc1ccc(C(=O)NN2C(=O)C3C(C2=O)C2C=CC3C23CC3)cc1 (centres undefined)	60*	0	0	1	-1	-4
CN1CCc2cc3c(c4c2[C@H]1[C@H](O)c1ccccc1-4)OCO3	-36	70*	0	-6	4	6
CCOC(=O)c1ccc(N2CC(O)=C(c3nc4ccccc4c(=O)[nH]3)C2=N)cc1	50*	-3	-1	9	-1	25
O=C(CSc1nc(C2CC2)nc2c1cnn2-c1ccccc1)Nc1c[nH]c(=O)[nH]c1=O	8	27	6	13	9	23
CCCOc1ccc(/C=C2/C(=O)ON=C2C)cc1OCC	19	13	2	-5	0	1
O=S(=O)(Nc1ccc(O)c2ncccc12)c1ccccc1F	30	59*	3	/	25	14
CCCCn1c(=O)[nH]c2nc3cc(NC(C)=O)ccc3nc2c1=O	-23	3	0	-3	0	-5
O=c1cc(-c2ccc(Cl)cc2)nc(N2CCN(c3ccccc3)CC2)[nH]1	6	-3	-3	-1	1	10
CC(NC(=O)c1cccc(S(=O)(=O)N2CCN(Cc3ccccc3)CC2)c1)c1ccc(Br)cc1 (centres undefined)	0	-5	2	0	2	6
Cc1cccc(-n2ccc(=O)c(C(=O)Nc3ccc(S(=O)(=O)Nc4nccs4)cc3)n2)c1	6	-1	2	-5	5	17
COn1c(-c2ccccc2)nc2ncccc21	0	0	4	-6	-2	-7
CCOC(=O)c1cnc(SSc2ncc(C(=O)OCC)c(N)n2)nc1N	-2	3	-3	4	78*	-7
CCN1/C(=C/C=C/c2sc3ccccc3[n+]2CC)Sc2ccccc21	-31	29	3	4	62*	6
Cn1c(N)c(N2CCCCC2)c(=O)n(CC(=O)Nc2ccc(Cl)c(Cl)c2)c1=O	56*	-5	-2	-3	-1	2
Cn1c2ccccc2c2nnc(NN)nc21	-3	6	0	-2	5	3
CN(C)c1ccc(NC(=S)c2ccc3ccccc3n2)cc1	-19	-5	68*	-4	7	-3
Cc1cc(C)n(-c2ccc(C(=O)Nc3nc4ccccc4s3)cc2)n1	6	-9	-1	-2	-2	1
COc1cc(/C=N/NC(=O)c2ccncc2)ccc1OCC(=O)Nc1ccccc1	-7	3	-4	5	1	-2
c1cc2c3c(cccc3c1)NC1(CCC3(CC1)Nc1cccc4cccc(c14)N3)N2	-7	-16	1	41	6	51*
CC1CCCCC1NC(=O)CN1C(=O)COc2ccccc21 (centres undefined)	0	2	-2	4	-1	-3
COc1ccccc1C(=O)NNC(=O)C(=O)NCc1ccccc1	0	1	-2	-5	0	-3
Nc1nn2c(-c3ccccc3)cc(=O)[nH]c2c1N=Nc1ccc(Br)cc1	-3	-31	14	13	56*	77*
SMILES	SUMO1-SIM PPI	DNMT1 inh	STEP inh	Scp-1 inhibitor	LMPTP inh	NadD block
CC(C)c1nc2oc3c(N4CCNCC4)ncnc3c2c2c1CCC2	2	0	-3	-12	-1	-9
O=C(OCCNc1nc(-c2ccccc2)nc2ccccc12)c1cccnc1	3	-1	0	1	62*	-3
N#C/C(=C/c1ccc(N2CCCC2)c([N+](=O)[O-])c1)c1nc2ccccc2[nH]1	-6	30	3	4	5	36*
Cc1ccc(-c2nc(NCc3cccnc3)c3ccccc3n2)cc1	8	-10	-4	-30	63*	0
Cc1ccc(-c2nnn(CC(=O)N(Cc3cccs3)C(C(=O)NC3CCCC3)c3ccncc3)n2)cc1 (centres undefined)	45*	-21	3	13	1	26
Cc1cc2[nH]c3c4ccccc4nc(C)c3c2cc1C	18	10	6	0	55*	15
COc1ccc(C(=O)NCC(=O)NCC(=O)OCc2ccc(Cl)cc2)cc1	-2	-2	-3	2	0	-4
COc1ccc(CCn2c(C)cc(C(=O)COC(=O)c3ccc(NC(=O)CC#N)cc3)c2C)cc1	21	8	1	-11	5	40*
Nc1nccnc1C(=O)OCC(=O)Nc1ccc2[nH]c(=O)[nH]c2c1	80*	2	2	10	3	14
CC(=O)Nc1ccc(S(=O)(=O)Nc2cccc(-n3cnnn3)c2)cc1	-12	-1	-4	-8	0	-8
CC1(C)Cc2c(cnn2-c2ccc(F)cc2)C(NC(=O)c2ccc(=O)oc2)C1 (centres undefined)	6	2	4	-5	0	11
